Among the data in ChEMBL document CHEMBL1131143, “Predictive models for GABAA/benzodiazepine receptor subtypes: studies of quantitative structure-activity relationships for imidazobenzodiazepines at five recombinant GABAA/benzodiazepine receptor subtypes [alphaxbeta3gamma2 (x = 1-3, 5, and 6)] via comparative molecular field analysis” (J Med Chem, 1998) are Ki and Ratio values, retold here.

Where only a bound is given, the exact number is not on record here.

One may read the Ki as the equilibrium dissociation constant of an inhibitor or competing ligand from its target. A low value points to a stronger hold on the target.

What all share (assay type): protein-complex assay
Assay [1] deals with T1, GABA-A receptor; alpha-3/beta-3/gamma-2 (Homo sapiens, UniProt P18507+P28472+P34903).
T1 sequence (P18507 whole entry): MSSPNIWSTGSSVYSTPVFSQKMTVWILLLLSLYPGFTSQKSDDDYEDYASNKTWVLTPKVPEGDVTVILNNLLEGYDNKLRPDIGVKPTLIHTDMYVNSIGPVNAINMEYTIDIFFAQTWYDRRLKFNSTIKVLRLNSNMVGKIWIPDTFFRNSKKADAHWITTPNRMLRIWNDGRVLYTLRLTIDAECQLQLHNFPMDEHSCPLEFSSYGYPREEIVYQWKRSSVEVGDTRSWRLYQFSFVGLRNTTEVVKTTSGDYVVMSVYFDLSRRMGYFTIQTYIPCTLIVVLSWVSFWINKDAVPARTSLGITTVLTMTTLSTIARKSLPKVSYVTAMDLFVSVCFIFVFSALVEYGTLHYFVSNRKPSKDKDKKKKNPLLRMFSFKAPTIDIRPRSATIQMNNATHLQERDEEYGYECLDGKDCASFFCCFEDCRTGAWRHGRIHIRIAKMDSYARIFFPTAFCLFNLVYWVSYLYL
T1 sequence (P28472 whole entry): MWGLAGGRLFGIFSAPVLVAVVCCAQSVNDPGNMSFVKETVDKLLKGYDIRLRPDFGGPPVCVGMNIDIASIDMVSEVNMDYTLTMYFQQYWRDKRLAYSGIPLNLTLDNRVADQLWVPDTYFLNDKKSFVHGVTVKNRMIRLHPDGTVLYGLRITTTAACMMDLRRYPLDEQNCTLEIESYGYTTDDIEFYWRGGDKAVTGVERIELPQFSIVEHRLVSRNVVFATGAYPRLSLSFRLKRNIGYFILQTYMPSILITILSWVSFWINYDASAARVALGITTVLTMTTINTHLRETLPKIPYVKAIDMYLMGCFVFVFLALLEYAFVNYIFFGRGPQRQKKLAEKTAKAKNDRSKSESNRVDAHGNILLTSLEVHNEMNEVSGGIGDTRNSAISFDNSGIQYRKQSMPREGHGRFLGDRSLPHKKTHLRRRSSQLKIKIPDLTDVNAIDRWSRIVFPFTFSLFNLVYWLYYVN
T1 sequence (P34903 whole entry): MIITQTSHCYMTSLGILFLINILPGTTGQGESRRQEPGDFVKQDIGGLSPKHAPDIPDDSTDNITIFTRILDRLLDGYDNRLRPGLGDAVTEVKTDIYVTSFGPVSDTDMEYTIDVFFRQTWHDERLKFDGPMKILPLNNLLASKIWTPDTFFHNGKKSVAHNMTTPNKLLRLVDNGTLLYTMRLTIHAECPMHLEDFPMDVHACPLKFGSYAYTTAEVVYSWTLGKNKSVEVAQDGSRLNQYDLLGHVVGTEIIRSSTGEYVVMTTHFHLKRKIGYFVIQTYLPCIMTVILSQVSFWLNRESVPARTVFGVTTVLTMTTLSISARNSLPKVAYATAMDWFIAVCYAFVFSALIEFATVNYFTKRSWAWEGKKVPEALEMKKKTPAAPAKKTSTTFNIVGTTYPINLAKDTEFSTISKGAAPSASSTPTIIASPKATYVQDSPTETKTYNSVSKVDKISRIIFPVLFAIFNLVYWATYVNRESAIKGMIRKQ
Put plainly: Binding affinity against alpha-3-beta-3-gamma-2 GABAA/BzR receptor subtype.

Assay [2] concerns the target GABA-A receptor; alpha-1/beta-3/gamma-2 (Homo sapiens) (UniProt P14867+P18507+P28472). The experiment in a line: It is the ratio of Ki value for alpha-1-beta-3-gamma-2 to that of alpha-5-beta-3-gamma-2.
For assay [3], the target named is T2, GABA-A receptor; alpha-1/beta-3/gamma-2 (Homo sapiens, UniProt P14867+P18507+P28472).
T2 sequence (P14867 whole entry): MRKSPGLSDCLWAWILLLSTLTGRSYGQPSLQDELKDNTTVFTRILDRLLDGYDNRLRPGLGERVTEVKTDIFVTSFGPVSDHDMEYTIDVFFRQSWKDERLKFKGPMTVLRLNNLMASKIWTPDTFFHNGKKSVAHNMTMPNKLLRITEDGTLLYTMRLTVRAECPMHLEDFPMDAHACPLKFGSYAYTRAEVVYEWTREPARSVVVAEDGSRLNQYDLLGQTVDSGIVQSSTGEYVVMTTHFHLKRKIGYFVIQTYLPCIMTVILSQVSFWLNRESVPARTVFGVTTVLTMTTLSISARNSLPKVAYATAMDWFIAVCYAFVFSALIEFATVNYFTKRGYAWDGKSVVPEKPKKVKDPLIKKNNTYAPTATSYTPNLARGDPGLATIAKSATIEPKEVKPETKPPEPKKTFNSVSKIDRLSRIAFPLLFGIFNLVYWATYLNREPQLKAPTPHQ
T2 sequence (P18507 whole entry): T1 sequence (P18507 whole entry)
T2 sequence (P28472 whole entry): T1 sequence (P28472 whole entry)
The experiment in a line: Binding affinity against alpha-1-beta-3-gamma-2 GABAA/BzR receptor subtype.

Assay [4] has as its target T3, GABA-A receptor; alpha-2/beta-3/gamma-2 (Homo sapiens, UniProt P18507+P28472+P47869).
T3 sequence (P18507 whole entry): T1 sequence (P18507 whole entry)
T3 sequence (P28472 whole entry): T1 sequence (P28472 whole entry)
T3 sequence (P47869 whole entry): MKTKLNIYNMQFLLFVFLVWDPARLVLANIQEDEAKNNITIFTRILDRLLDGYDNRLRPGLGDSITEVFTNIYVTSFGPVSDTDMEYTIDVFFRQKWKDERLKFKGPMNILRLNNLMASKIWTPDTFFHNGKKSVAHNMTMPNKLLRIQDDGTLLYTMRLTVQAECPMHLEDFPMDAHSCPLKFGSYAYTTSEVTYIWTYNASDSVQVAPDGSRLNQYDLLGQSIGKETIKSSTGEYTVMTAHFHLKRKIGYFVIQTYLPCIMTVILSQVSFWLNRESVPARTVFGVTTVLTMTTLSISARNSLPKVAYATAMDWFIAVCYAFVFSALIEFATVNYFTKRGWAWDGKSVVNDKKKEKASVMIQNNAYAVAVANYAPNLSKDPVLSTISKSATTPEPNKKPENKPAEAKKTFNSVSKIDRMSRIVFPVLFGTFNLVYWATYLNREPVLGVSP
The experiment in a line: Binding affinity tested against alpha-2-beta-3-gamma-2 GABAA/BzR receptor subtype.

The target of assay [5] is GABA-A receptor; alpha-6/beta-3/gamma-2 (Homo sapiens, UniProt P18507+P28472+Q16445). The experiment in a line: Binding affinity against Gamma-aminobutyric acid A receptor alpha-6-beta-3-gamma-2. The procedure, abridged: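 Cells scraped into PBS, spun at 3000g, resuspended in 10 mM KH₂PO₄/100 mM KCl pH 7.4. Nonspecific binding with 10⁻⁵ M diazepam; 1 h to equilibrium at 4 °C; filtration, ice-cold buffer wash, scintillation counting.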

The target in assay [6] is T4, GABA-A receptor; alpha-5/beta-3/gamma-2 (Homo sapiens, UniProt P18507+P28472+P31644).
T4 sequence (P18507 whole entry): T1 sequence (P18507 whole entry)
T4 sequence (P28472 whole entry): T1 sequence (P28472 whole entry)
T4 sequence (P31644 whole entry): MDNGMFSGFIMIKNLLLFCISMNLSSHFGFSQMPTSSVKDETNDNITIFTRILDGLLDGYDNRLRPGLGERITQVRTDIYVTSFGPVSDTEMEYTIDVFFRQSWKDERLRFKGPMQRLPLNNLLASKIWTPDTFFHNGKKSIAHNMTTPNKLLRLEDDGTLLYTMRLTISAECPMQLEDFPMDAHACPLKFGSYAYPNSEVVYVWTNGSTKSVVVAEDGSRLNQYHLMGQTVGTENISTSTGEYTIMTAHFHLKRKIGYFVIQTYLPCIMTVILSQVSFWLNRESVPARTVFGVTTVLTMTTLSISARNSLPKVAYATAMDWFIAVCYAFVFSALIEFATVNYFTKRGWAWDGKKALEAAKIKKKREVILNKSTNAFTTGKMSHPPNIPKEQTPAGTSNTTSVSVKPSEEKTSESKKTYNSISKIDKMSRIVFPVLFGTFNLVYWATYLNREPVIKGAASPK
Put plainly: Binding affinity for Gamma-aminobutyric acid A receptor alpha-5-beta-3-gamma-2.

Chain of GABA-A receptor; alpha-6/beta-3/gamma-2 (Q16445 whole entry, one chain of several): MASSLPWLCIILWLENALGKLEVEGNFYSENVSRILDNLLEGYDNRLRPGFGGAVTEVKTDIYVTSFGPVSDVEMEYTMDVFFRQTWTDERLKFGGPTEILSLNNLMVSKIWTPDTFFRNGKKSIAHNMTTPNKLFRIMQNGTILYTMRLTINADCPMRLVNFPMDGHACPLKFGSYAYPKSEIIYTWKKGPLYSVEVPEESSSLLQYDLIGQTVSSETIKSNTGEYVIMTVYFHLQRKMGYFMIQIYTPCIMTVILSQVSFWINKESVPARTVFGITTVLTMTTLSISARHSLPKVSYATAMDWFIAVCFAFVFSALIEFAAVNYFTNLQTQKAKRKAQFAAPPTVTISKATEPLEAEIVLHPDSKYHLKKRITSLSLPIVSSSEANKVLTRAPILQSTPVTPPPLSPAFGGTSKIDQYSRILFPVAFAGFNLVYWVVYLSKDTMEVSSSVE

As for `COCc1ncn2c1CN(C)C(=O)c1cc(Cl)ccc1-2`, the Ki in assay [1] was greater than 300 nM; in assay [3], greater than 300 nM; in assay [4], greater than 300 nM; in assay [5], greater than 300 nM; in assay [6], 38.8 nM. The Ratio in assay [2] is greater than 7.7.

In the case of `C#Cc1ccc2c(c1)C(=O)N1CCC[C@H]1c1c(-c3nc(C)no3)ncn1-2`, the Ki in assay [1] amounted to 91 nM; in assay [3] it was 89 nM; in assay [4], 70 nM; in assay [5], 301 nM; in assay [6] it was 3.7 nM. The Ratio in assay [2] was 24.

For the compound `CCOC(=O)c1ncn2c1[C@@H]1CCCN1C(=O)c1cc(C#C[Si](C)(C)C)ccc1-2`, the Ki in assay [1] stood at 79 nM; in assay [3] it was 200 nM; in assay [4], 124 nM; in assay [5], 340 nM; in assay [6], 4 nM. The Ratio in assay [2] came out at 50.

Turning to `CN1Cc2c(C(=O)OCC3CC3)ncn2-c2ccc(Cl)cc2C1=O`, the inhibition constant (Ki) is 42.5 nM in assay [1]; 16.4 nM in assay [3]; 48.2 nM in assay [4]; 168 nM in assay [5]; 9.8 nM in assay [6]. Moreover, the Ratio in assay [2] came out at 1.7.

As to `CC(=O)c1ncn2c1CN(C)C(=O)c1cc(Cl)ccc1-2`, the Ki amounted to 22100 nM in assay [1]; 17500 nM in assay [3]; 33800 nM in assay [4]; 29500 nM in assay [5]; 2610 nM in assay [6]. The Ratio in assay [2] turned out to be 6.7.

`CN1Cc2c(CO)ncn2-c2ccc(Cl)cc2C1=O`: the Ki in assay [1], in assay [3], in assay [4], in assay [5] and in assay [6] was greater than 300 nM in each case.

With `CN1Cc2c(C(=O)OC(C)(C)C)ncn2-c2ccc(Br)cc2C1=O`, the Ki in assay [1] came to 9.2 nM; in assay [3], 11.4 nM; in assay [4] it was 10.7 nM; in assay [5] it was 9.4 nM; in assay [6], 0.47 nM. For the same compound, in assay [2], the Ratio stood at 24.3.

On to `CCOC(=O)c1ncn2c1CN(C)C(=O)c1cc(C#C[Si](C)(C)C)ccc1-2`, for which the Ki in assay [1] is 198 nM; in assay [4] it was 142 nM; in assay [5], 114 nM; in assay [6], 5 nM. The Ratio in assay [2] was 24.2.

Regarding `CN1Cc2c(C(=O)OC(C)(C)C)ncn2-c2ccc(N=[N+]=[N-])cc2C1=O`, the inhibition constant (Ki) was found to be 5.66 nM in assay [1], 7.25 nM in assay [3], 5.25 nM in assay [5] and 0.3 nM in assay [6]. The Ratio in assay [2] was determined as 24.3.

For the compound `CCOC(=O)c1ncn2c1[C@H]1CCCN1C(=O)c1cc(Br)ccc1-2`, the Ki in assay [1], in assay [3], in assay [4], in assay [5] and in assay [6] was greater than 1000 nM each time.

Regarding `CN1Cc2c(C(=O)OC(C)(C)C)ncn2-c2ccc(N3CCCC3)cc2C1=O`, the Ki in assay [1] is 169 nM; in assay [3], 5.8 nM; in assay [5], 325 nM; in assay [6], 9.25 nM. For the same compound, the Ratio in assay [2] was found to be 0.63.

`CN1Cc2c(C(=O)OC(C)(C)C)ncn2-c2ccc(O)cc2C1=O`: the Ki in assay [1] was determined as 0.53 nM; in assay [3], 1.5 nM; in assay [5], 6.89 nM; in assay [6], 0.14 nM. Moreover, the Ratio in assay [2] came to 10.7.

The compound `CCOC(=O)c1ncn2c1CN(C)C(=O)c1cc(N=[N+]=[N-])ccc1-2` [Ro-154513] registered a Ki in assay [6] of 0.27 nM.

`COc1ccc2c(c1)C(=O)N(C)Cc1c(C(=O)OC(C)(C)C)ncn1-2`: the inhibitory constant (Ki) was 7.42 nM in assay [1], 6.74 nM in assay [3], 8.28 nM in assay [5] and 0.293 nM in assay [6]. The Ratio in assay [2] amounted to 23.

For `C#Cc1ccc2c(c1)C(=O)N1CCC[C@@H]1c1c(-c3nc(C)no3)ncn1-2`, the Ki in assay [1] is greater than 1000 nM; in assay [3] it was greater than 1000 nM; in assay [4], greater than 1000 nM; in assay [5] it was greater than 1000 nM; in assay [6], 157 nM.

`CCOC(=O)c1ncn2c1[C@H]1CCCN1C(=O)c1cc(C#C[Si](C)(C)C)ccc1-2`: the Ki in assay [1], in assay [3], in assay [4], in assay [5] and in assay [6] was greater than 1000 nM throughout.

Consider `CCOC(=O)c1ncn2c1CN(C)C(=O)c1cc(C#CC[Si](C)(C)C)ccc1-2`, for which the Ki in assay [1], in assay [3], in assay [4], in assay [5] and in assay [6] was greater than 300 nM in each case.

Turning to `C#Cc1ccc2c(c1)C(=O)N1CC[C@H]1c1c(-c3nc(C)no3)ncn1-2`, the Ki came out at 91 nM in assay [1], 56 nM in assay [4], 266 nM in assay [5] and 7.2 nM in assay [6].

As for `C=Cc1ccc2c(c1)C(=O)N(C)Cc1c(C(=O)OCC)ncn1-2`, the Ki in assay [1] is 6.9 nM; in assay [3] it was 8.3 nM; in assay [4], 10.2 nM; in assay [6] it was 0.4 nM. In assay [2], the Ratio came out at 20.8.

In the case of `CCOC(=O)c1ncn2c1CN(C)C(=O)c1cc(Cl)ccc1-2` [Ro-151310], the Ratio in assay [2] amounted to 8.
